For experiment [1], the system named is Mycobacterium tuberculosis. Description: Antitubercular activity against Mycobacterium tuberculosis H37Rv by microplate alamar blue assay. Type of experiment: functional. The procedure, abridged: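 M. tuberculosis H37Rv (ATCC 27294) tested in the microplate Alamar Blue assay with fluorescence read-out. MIC taken as the lowest drug concentration giving ≥90% inhibition relative to untreated cultures.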
In general terms: Alamar Blue is a resazurin reagent that responds to reducing activity.

The test system of experiment [2] is Vero. Description: Cytotoxicity against african green monkey Vero cells. Format: cell-based. To be noted: Chlorocebus sabaeus. In short, it runs like this: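 Vero cells (ATCC CCL-81) tested in the CellTiter 96 aqueous nonradioactive cell proliferation assay. Maximum (100%) cytotoxicity set by lysing cells with sodium dodecyl sulfate. IC50 defined as the reciprocal dilution giving 50% inhibition of the Vero cells.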

Experiment [3] is described as follows: Selectivity index, ratio of IC50 for african green monkey Vero cells to MIC for Mycobacterium tuberculosis H37Rv. Format: functional. In short, it runs like this: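 Calculated as Vero IC50 (CellTiter 96 aqueous assay, ATCC CCL-81 cells) divided by the H37Rv MIC (microplate Alamar Blue, ≥90% inhibition relative to untreated cultures).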

Molecules are shown by their SMILES. ≈ marks a conversion by molar mass, not a printed value. Bounds are passed on as bounds.

Consider `CCCCCCCCCCCC(=O)O[C@H]1CC[C@]23C[C@]24CC[C@]2(C)[C@@H]([C@H](C)C/C=C/C(C)(C)O)CC[C@@]2(C)[C@@H]4CC[C@H]3C1(C)C`, for which the MIC in experiment [1] was > 128 µg/mL. The molecule `C=C(C)[C@@H]1CC[C@]2(C)CC[C@]3(C)[C@H](CC[C@@H]4[C@@]5(C)CC[C@@H](O)C(C)(C)[C@@H]5CC[C@]43C)[C@@H]12` returned a minimal inhibitory concentration (MIC) in experiment [1] of 13.4 µg/mL (≈ 31.4 µM). Half-maximal inhibition in experiment [2] (IC50) required 127 µg/mL (≈ 298 µM). For the same molecule, in experiment [3], the Ratio is 10.4.

For `C[C@H]1[C@H](C)CC[C@]2(C)CC[C@]3(C)C(=CC[C@@H]4[C@@]5(C)CC[C@@H](O)C(C)(C)[C@@H]5CC[C@]43C)[C@H]12`, the MIC in experiment [1] was > 128 µg/mL.

In turn, `CC1(C)CC[C@]2(C)CC[C@]3(C)C(=CC[C@@H]4[C@@]5(C)CC[C@@H](O)C(C)(C)[C@@H]5CC[C@]43C)[C@@H]2C1` yielded a minimal inhibitory concentration (MIC) in experiment [1] of 12.2 µg/mL (≈ 28.6 µM). Further, inhibition in experiment [2] was half-maximal at 127 µg/mL (≈ 298 µM) (IC50). In addition, in experiment [3], the Ratio amounted to 10.4.

For the molecule `O=C(c1c(O)cc(O)cc1O)[C@H](O)[C@H](O)c1cc(O)c(O)c(O)c1`, the MIC in experiment [1] was > 128 µg/mL. As to `C[C@@H]1CC[C@]2(C(=O)O)CC[C@]3(C)C(=CC[C@@H]4[C@@]5(C)C[C@@H](O)[C@H](O)[C@@](C)(CO)[C@@H]5CC[C@]43C)[C@@H]2C1`, the minimum inhibitory concentration (MIC) in experiment [1] was > 128 µg/mL. On to `O=c1c(O[C@@H]2O[C@H](CO)[C@@H](O)[C@H](O)[C@H]2O)c(-c2ccc(O)cc2)oc2cc(O)cc(O)c12` [ASTRAGALIN], for which, in experiment [1], the minimal inhibitory concentration (MIC) was > 128 µg/mL. In experiment [1], `CC(C)CCC[C@@H](C)[C@H]1CC[C@@]2(C)[C@@H]3CC[C@H]4C(C)(C)[C@@H](O)CC[C@@]45C[C@@]35CC[C@]12C` [CYCLOARTANOL] displayed an MIC of 8 µg/mL (≈ 18.7 µM). Also, in experiment [2], the IC50 was 102 µg/mL (≈ 239 µM). In addition, the Ratio in experiment [3] was determined as 12.8. The molecule `O=c1c(O[C@@H]2O[C@H](CO)[C@@H](O)[C@H](O)[C@H]2O)c(-c2ccc(O)c(O)c2)oc2cc(O)cc(O)c12` [ISOQUERCETIN] displayed an MIC in experiment [1] of 94 µg/mL (≈ 202 µM). For `C=C[C@@]1(C)C=C2CC[C@H]3C(C)(C)C(=O)C[C@@H](O)[C@@]3(C)[C@H]2C[C@H]1O` [LECHERONOL A], the MIC in experiment [1] is 4 µg/mL (≈ 12.6 µM). This molecule also had an IC50 in experiment [2] of 105 µg/mL (≈ 329 µM). For the same molecule, in experiment [3], the Ratio amounted to 26.2. `C=C[C@@]1(C)C=C2CC[C@@H]3[C@@](C)(CCC(=O)[C@@]3(C)CO)[C@H]2C[C@H]1O` [LECHERONOL B] yielded an MIC in experiment [1] of 128 µg/mL (≈ 402 µM). As for `C=C(C)[C@@H]1CC[C@]2(C)CC[C@]3(C)[C@H](CC[C@@H]4[C@@]5(C)CC[C@H](O)C(C)(C)[C@@H]5CC[C@]43C)[C@@H]12` [LUPEOL], the MIC in experiment [1] is > 128 µg/mL. `CO[C@H]1/C=C/O[C@@]2(C)Oc3c(C)c(O)c4c(O)c(c(/C=N/N5CCN(C)CC5)c(O)c4c3C2=O)NC(=O)/C(C)=C\C=C\[C@H](C)[C@H](O)[C@@H](C)[C@@H](O)[C@@H](C)[C@H](OC(C)=O)[C@@H]1C` [RIFAMPIN] had an MIC in experiment [1] of 0.06 µg/mL (≈ 0.0729 µM). For the molecule `CC1(C)CC[C@]2(C)CC[C@]3(C)C(=CC[C@@H]4[C@@]5(C)CC[C@H](O)C(C)(C)[C@@H]5CC[C@]43C)[C@@H]2C1` [beta-AMYRIN], in experiment [1], the MIC was 64 µg/mL (≈ 150 µM).

For orientation: MIC means the lowest concentration that inhibits growth of the organism. What is called IC50 is the concentration needed to halve the response being measured.
